# Assay results: the RNAGym collection of RNA variant scans (doi:10.1126/science.aae0568)
# This sample holds only a part of the variants without activity.
# B1: tRNA (parent)
# chain: GUUCCGUUGGCGUAAUGGUAACGCGUCUCCCUCCUAAGGAGAAGACUGCGGGUUCGAGUCCCGUACGGAACG
# Variants of: B1
# Test: yeast fitness relative to wild type (ratio to wild type); higher = fitter; tRNA-Arg(CCU), competitive growth, 37 C, YPD
# In short: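 The tRNA-Arg(CCU) gene variants were made by chemical synthesis with a 3% per-site mutation rate at 69 sites and inserted at the native genomic locus of Saccharomyces cerevisiae. After pooling, the strains were competed in YPD at 37°C for 24 hours in six parallel replicates. Gene amplicons from the start population and each end population were read by 100-nucleotide paired-end sequencing, and Darwinian fitness relative to wild type was taken from genotype frequency changes. Genotypes needed ≥ 100 starting reads, and estimates < 0.5 were set to 0.5.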
row,Variant,yeast fitness
1,GUUCCGUUGGUGUAAUGGUAACGCGUCUCCCUCCUAAGGAGAAGCCUGCGGGUUCGAGUCCCGUACGGAUCG [C11U A45C A70U],0.582
2,GUUCCGUUGGUGUAAUGGUAACGCGUCUCCCUCCUAAGGAGAAGCCUGCGGGUUCGAGUCCGGUCCGGAACG [C11U A45C C62G A65C],≤ 0.5
3,GUUCCGUUGGUGUAAUGGUAACGCGUCUCCCUCCUAUGGAGAAGACUGCGGGUUCGAGUCCCGUACGGAACG [C11U A37U],0.808
4,GUUCCGUUGGUGUAAUGGUAACGCGUCUCCCUCCUACGGAGAAGACUGCGGGUUCGAGUCCCGUACGGAACG [C11U A37C],0.724
5,GUUCCGUUGGUGUAAUGGUAACGCGUCUCCCUCCUAUGGAGAAGACUGCGGGUUCGAGUUCCGUACGGAACG [C11U A37U C60U],0.539
6,GUUCCGUUGGUGUAAUGGUAACGCGUCUCCCUCCUAAGGCGAUGACUGCGGGAUCGAGUCCCGUACGGAACG [C11U A40C A43U U53A],≤ 0.5
7,GUUCCGUUGGUGUAAUGGUAACGCGUCUCCCUCCUACGGAGAAGACCGCGGGUUCGAGUCCCGUACGGAACG [C11U A37C U47C],0.706
8,GUUCCGUUGGUGUAAUGGUAACGCGUCUCCCUCCUGAGGAGACGACUGCGGGUUCGAGUCCCGUACGGAACG [C11U A36G A43C],0.546
9,GUUCCGUUGGUGUAAUGGUAACGCGUCUCCCUCCUAAGGAGACGACUGCGGGUUCGAGUCCUGUACGGAACG [C11U A43C C62U],0.692
10,GUUCCGUUGGUGUAAUGGUAACGCGUCUCCCUCCUAAGGAGGAGACUGCGGGUUCGAGCCUCGUACGGAACG [C11U A42G U59C C61U],≤ 0.5
11,GUUCCGUUGGUGUAAUGGUAACGCGUCUCCCUCCUAAGGAGAUGACUGCGGGUUCGAGUCCAGUACGGAACG [C11U A43U C62A],0.605
12,GUUCCGUUGGUGUAAUGGUAACGCGUCUCCCUCCUACGGAGAAGACCGCGGGUUCGAGUCCCGUACGCAACG [C11U A37C U47C G68C],≤ 0.5
13,GUUCCGUUGGUGUAAUGGUAACGCGUCUCCCUCCUAAGGGGAAGACUGCGGGUUCGAGUCCCGUACCGUACG [C11U A40G G67C A69U],0.574
14,GUUCCGUUGGUGUAAUGGUAACGCGUCUCCCUCCUGAGGAGAAGACUGCGGGUUCGAGUGCCGUACGGACCG [C11U A36G C60G A70C],≤ 0.5
15,GUUCCGUUGGUGUAAUGGUAACGCGUCUCCCUCCUAAGGAGGAGACUGCGGGUUCGAGUGCCGUACGGAACG [C11U A42G C60G],≤ 0.5
16,GUUCCGUUGGUGUAAUGGUAACGCGUCUCCCUCCUAAGGAGACAACUGCGGGUUCGAGUCCCGUACGGAACG [C11U A43C G44A],0.741
17,GUUCCGUUGGUGUAAUGGUAACGCGUCUCCCUCCUACGGAGAAGCCUGCGGGUUCGAGUCCCGUACGGAACG [C11U A37C A45C],0.576
18,GUUCCGUUGGUGUAAUGGUAACGCGUCUCCCUCCUAAGGAGUAGACUGCGGGUUCGAGUCCCGUAAGGAACG [C11U A42U C66A],0.51
19,GUUCCGUUGGUGUAAUGGUAACGCGUCUCCCUCCUAUGGAGAAGACUGGGGGUUCGAGUCCCGUACGGAACG [C11U A37U C49G],≤ 0.5

row,Variant,yeast fitness
1,GUUCCGUUGGUGUAAUGGUAACGCGUCUCCCUCCUAAGGAGACGACUGCGGGUUCAAGUCCCGUACGGAACG [C11U A43C G56A],0.692
2,GUUCCGUUGGUGUAAUGGUAACGCGUCUCCCUCCUAAGGAGACGACUCCGGGUUCGAGUCCCGCACGGAACG [C11U A43C G48C U64C],≤ 0.5
3,GUUCCGUUGGUGUAAUGGUAACGCGUCUCCCUCCUAAGGAGCAGACUGCGGGUUCGAGUCCCGUGCGGAACG [C11U A42C A65G],0.658
4,GUUCCGUUGGUGUAAUGGUAACGCGUCUCCCUCCUAAGGUGAAGAUUGCGGGUUCGAGUGCCGUACGGAACG [C11U A40U C46U C60G],0.589
5,GUUCCGUUGGUGUAAUGGUAACGCGUCUCCCUCCUAAGGAGGAGAGUGCGGGUUCCAGUCCCGUCCGGAACG [C11U A42G C46G G56C A65C],≤ 0.5
6,GUUCCGUUGGUGUAAUGGUAACGCGUCUCCCUCCUAAGGAGAAGGGAGCGGGUUCGAGUCCGGUCCGGAACG [C11U A45G C46G U47A C62G A65C],0.533
7,GUUCCGUUGGUGUAAUGGUAACGCGUCUCCCUCCUAAGGAGAUGAGUGCGGGUUCGAGUCCCGUACGGAACG [C11U A43U C46G],0.723
8,GUUCCGUUGGUGUAAUGGUAACGCGUCUCCCUCCUAAGGUGAAGACUGCCGGUUCGACACCCGUACGGAACG [C11U A40U G50C G58C U59A],0.564
9,GUUCCGUUGGUGUAAUGGUAACGCGUCUCCCUCCUAAGGAGAUGCCUGCGGGUUCGAGUCCCGUACCGAACG [C11U A43U A45C G67C],≤ 0.5
10,GUUCCGUUGGUGUAAUGGUAACGCGUCUCCCUCCUCAGGAGAAGACUGCGGGUUCGAGUCUCGUACGGAACG [C11U A36C C61U],≤ 0.5
11,GUUCCGUUGGUGUAAUGGUAUCGCGUCUCCCUCCUAAGGAAAAGACUGCGGGUUCGCGUCCCGUACGGAACG [C11U A21U G41A A57C],≤ 0.5
12,GUUCCGUUGGUGUAAUGGUAACGCGUCUCCCUCCUCAGGAGAAGACUGCGGGUUCGAGUCCCGAACGGACCG [C11U A36C U64A A70C],≤ 0.5
13,GUUCCGUUGGUGUAAUGGUAACGCGUCUCCCUCCUAAGGAGUAGACUGCGGGUUCGAGUCCCGUACCGAACG [C11U A42U G67C],0.536
14,GUUCCGUUGGUGUAAUGGUAUCGCGUCUCCCUCCAUAGGAGAAGACUGCGGGUUCGAGUCCCGUACGGAACG [C11U A21U U35A A36U],≤ 0.5
15,GUUCCGUUGGUGUAAUGGUAACGCGUCUCCCUCCUAAGGAGGAGACUACGGGUUCGAGUCCCGUACGGAACG [C11U A42G G48A],0.678
16,GUUCCGUUGGUGUAAUGGUAACGCGUCUCCCUCCUGAGGAGAAGACUGCGGGUUCGAGUCCCGUACGGAACG [C11U A36G],0.822
17,GUUCCGUUGGUGUAAUGGUAUCGCGUCUCCCUCCUAAGGAGAAGACUGCGGGUUCGAGUCACGUACGGAUCG [C11U A21U C61A A70U],≤ 0.5
18,GUUCCGUUGGUGUAAUGGUAACGCGUCUCCCUCCUGAGGAGAAGACUGCGGGCUCGAGUCCCGUACGGAACG [C11U A36G U53C],0.538
19,GUUCCGUUGGUGUAAUGGUAACGCGUCUCCCUCCUUAGGAGAAGACUCCGGGUCCGAGUCCCGUACGGAACG [C11U A36U G48C U54C],≤ 0.5
